PMC7913687 (Nucleic Acids Research, 2021)
Values belong to the compound of their own block, whether it stands above or below them.

Columns and labels:
[1] = test system: t^6A formation by TsaC, TsaB, TsaD and TsaE; assay: In vitro HPLC assay for t^6A formation, overall; format: biochemical, Escherichia coli; conditions: for Km: read-out: Km, overall reaction, apparent, amino acid as variable substrate; for k cat, overall reaction: named ligand as variable substrate
[2] = molecular target: overall reaction (TsaC, TsaB, TsaD and TsaE) (Escherichia coli, UniProt P05852+P45748); assay: Inhibition of t6A formation in the full TsaBCDE reaction; format: biochemical; conditions: read-out: IC50 (μM) Overall reaction
Summary of the method: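 Full reaction: 50 mM MOPS pH 7.5, 20 mM NaHCO3, 25 mM KCl, 1 mM ATP, L-Thr (0.6 mM per footnote; 1 mM in text), 10 μM unmodified E. coli tRNALys, 1 μM each TsaB/C/D/E. Variable test compound; ATP-started; 23 °C, 5 min; EDTA quench, G-50 desalting, nuclease P1/alkaline phosphatase digest. Isocratic C18 HPLC quantifies t6A at 260 nm. IC50 from near-initial rates.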

[3] = molecular target: EcTsaBDE (Escherichia coli, UniProt P05852); assay: Isolated second step of t^6A formation; format: biochemical
[4] = molecular target: T1, TsaC (Escherichia coli, UniProt P45748); assay: TsaC reaction; format: biochemical; conditions: named ligand as variable substrate
T1 sequence (P45748 1-190): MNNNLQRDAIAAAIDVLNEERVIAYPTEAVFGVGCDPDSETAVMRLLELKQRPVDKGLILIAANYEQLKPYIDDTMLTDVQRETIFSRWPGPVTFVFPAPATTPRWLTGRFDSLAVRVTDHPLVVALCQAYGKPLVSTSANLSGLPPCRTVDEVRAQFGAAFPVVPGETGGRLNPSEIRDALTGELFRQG
Summary of the method: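 Enzyme, with the other components and any inhibitor, preincubated 2 min at 23°C, then started with ATP. After 1 min at 23°C, injected directly onto C18 HPLC (isocratic 50 mM potassium phosphate pH 6, 1% acetonitrile). TC-AMP read by UV at 260 nm. […], measured near initial rates.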

[5] = test system: EcTsaBDE complex; conditions: read-out: Km for TsaE-catalyzed ATPase activity; cited from earlier work
[6] = test system: aspartate and ornithine transcarbamoylases; conditions: cited from earlier work
[7] = test system: C[C@@H](O)[C@H](N)C(=O)O; assay: purified protein, by the assay type; conditions: pH 6.0; 23.0 °C
[8] = test system: Nc1ncnc2c1ncn2[C@@H]1O[C@H](COP(=O)(O)OP(=O)(O)OP(=O)(O)O)[C@@H](O)[C@H]1O; assay: purified protein, by the assay type; conditions: pH 6.0; 23.0 °C
[9] = molecular target: Escherichia coli TsaBD heterodimer, preformed from fluorescently labelled His6-TsaD and unlabelled TsaB (Escherichia coli) (UniProt P05852); assay: MST
Sequence of Escherichia coli TsaBD heterodimer, preformed from fluorescently labelled His6-TsaD and unlabelled TsaB (Escherichia coli) (P05852 whole entry, chain 1 of 2): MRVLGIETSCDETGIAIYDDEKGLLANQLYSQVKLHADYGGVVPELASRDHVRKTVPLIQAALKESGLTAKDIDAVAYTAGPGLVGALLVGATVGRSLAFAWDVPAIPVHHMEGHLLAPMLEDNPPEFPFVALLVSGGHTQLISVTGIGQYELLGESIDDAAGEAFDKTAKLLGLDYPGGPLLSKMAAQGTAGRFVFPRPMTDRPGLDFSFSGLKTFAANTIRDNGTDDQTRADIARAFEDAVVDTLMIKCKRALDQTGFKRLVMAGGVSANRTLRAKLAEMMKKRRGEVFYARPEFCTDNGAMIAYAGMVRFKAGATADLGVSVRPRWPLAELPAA
Sequence of Escherichia coli TsaBD heterodimer, preformed from fluorescently labelled His6-TsaD and unlabelled TsaB (Escherichia coli) (P76256 whole entry, chain 2 of 2, further chain): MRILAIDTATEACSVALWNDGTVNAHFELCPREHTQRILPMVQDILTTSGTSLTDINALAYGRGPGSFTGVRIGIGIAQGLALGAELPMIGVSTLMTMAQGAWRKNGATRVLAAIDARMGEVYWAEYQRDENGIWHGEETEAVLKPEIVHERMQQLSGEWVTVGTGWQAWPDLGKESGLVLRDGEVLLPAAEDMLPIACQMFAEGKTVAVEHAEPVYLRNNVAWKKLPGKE

Sequence of overall reaction (TsaC, TsaB, TsaD and TsaE) (P76256 whole entry, one chain of several): as the sequence (P76256 whole entry, chain 2 of 2, further chain) above
Sequence of overall reaction (TsaC, TsaB, TsaD and TsaE) (P05852 whole entry, one chain of several): as the sequence (P05852 whole entry, chain 1 of 2) above
Sequence of EcTsaBDE (P05852 whole entry): as the sequence (P05852 whole entry, chain 1 of 2) above
Sequence of EcTsaBDE (P76256 whole entry partner): as the sequence (P76256 whole entry, chain 2 of 2, further chain) above

- Km [1]: 500 µM
Compound: CCC(O)[C@H](N)C(=O)O (mixture of isomers) [hNV, (±)-3-hydroxynorvaline]

- IC50 [2]: 160 ± 20 µM
Compound: Nc1ncnc2c1ncn2[C@@H]1O[C@H](COP(=O)(O)OP(=O)(O)O)[C@@H](O)[C@H]1O [5′-ADP, adenosine 5'-diphosphate]

- IC50 [2]: 113 ± 10 µM
Compound: Nc1ncnc2c1ncn2[C@@H]1O[C@H](COP(=O)(O)O)[C@@H](O)[C@H]1O [5′-AMP, adenosine 5'-monophosphate]

- fold lower turnover of t^6A formation than ATPase activity [3]: ~80 fold
- fold lower Km for t^6A second step than Km for ATPase activity ([3]; 14 μM vs 0.64 mM): 40 fold
- Kis, second step with TC-AMP as substrate ([3]; TC-AMP 10 μM, fit to Equation 3): 1.8 mM
- Kis (substrate inhibition), TsaBDE reaction ([3]; TC-AMP 10 μM, calculated for observed substrate inhibition): 1800 µM
- k cat, TsaBDE reaction ([3]; named ligand as variable substrate): 0.002 ± 0.0017 s⁻¹
- K m, TsaC reaction [4]: 130 ± 10 µM
- k cat, TsaC reaction [4]: 0.132 ± 0.0033 s⁻¹
Compound: Nc1ncnc2c1ncn2[C@@H]1O[C@H](COP(=O)(O)OP(=O)(O)OP(=O)(O)O)[C@@H](O)[C@H]1O [ATP]
- reduction in the Vmax (substrate inhibition) ([1]; at 5 mM ATP): 50%
- reduction in the Vmax (substrate inhibition) ([1]; at 10 mM ATP): 90%
- Kis (substrate inhibition), overall reaction ([1]; calculated for observed substrate inhibition, fit to Equation 3): 2200 µM
- k cat, overall reaction [1]: 0.00667 ± 0.0067 s⁻¹
- Km [5]: 640 µM

Compound: NC(=O)OP(=O)(O)O [CP, carbamoyl phosphate]
- Km [6]: 4 to 10 µM

- Km [1]: 590 ± 90 µM
- K m, TsaC reaction [4]: 1770 ± 260 µM
- k cat, TsaC reaction [4]: 0.15 ± 0.0067 s⁻¹
Compound: C[C@@H](O)[C@H](N)C(=O)O [L-Thr, L-threonine]
- k cat, overall reaction [1]: 0.007 ± 0.00033 s⁻¹

- IC50 [2]: 9.3 ± 1.2 µM
Compound: Nc1ncnc2c1ncn2[C@@H]1O[C@H](COP(=O)(O)OC(=O)N[C@@H](CO)C(=O)O)[C@@H](O)[C@H]1O [SC-AMP, serine analog of TC-AMP (L-serylcarbamoyl-adenylate)]

Compound: EcTsaC (Escherichia coli K-12)
- Km [7]: 1770 ± 260 µM
- kcat [7]: 0.15 ± 0.00667 s⁻¹
- Km [8]: 130 ± 10 µM
- kcat [8]: 0.132 ± 0.00333 s⁻¹

- Kd [9]: 2.2 µM
Compound: Escherichia coli TsaE (from UniProt P0AF67 1-153) (enzyme; other documents disagree on this pair)
